# Source: publication PMC8800389 (Neuron, 2020)
# T1: PPIL1 (Homo sapiens, UniProt Q9Y3C6)
# T1 sequence (Q9Y3C6 1-166): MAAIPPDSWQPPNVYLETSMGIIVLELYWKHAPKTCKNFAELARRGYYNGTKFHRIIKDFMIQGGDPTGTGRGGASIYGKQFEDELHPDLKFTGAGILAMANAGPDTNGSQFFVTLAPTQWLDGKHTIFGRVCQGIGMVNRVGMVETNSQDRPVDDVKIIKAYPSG
# T2: PPIL1 p.T107A, purified recombinant (human, UniProt Q9Y3C6 1-166, p.T107A)
# T2 sequence (looked up): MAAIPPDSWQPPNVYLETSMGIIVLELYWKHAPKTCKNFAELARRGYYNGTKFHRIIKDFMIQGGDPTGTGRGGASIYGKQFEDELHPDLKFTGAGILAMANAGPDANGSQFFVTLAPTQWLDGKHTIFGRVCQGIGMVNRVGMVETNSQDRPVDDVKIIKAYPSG
# Key:
# [1] = cis/trans conformation of the PRP17 Gly94-Pro95 bond by 1H-13C HSQC; format: physicochemical; conditions: 500 μM peptide in PBS (pH 7.4), 5 % v/v D2O, 750 MHz
# [2] = target: T1, PPIL1; format: biochemical; conditions: catalytic concentrations of PPIL1 WT, 25 mM sodium phosphate, 100 mM NaCl, 1 mM dithiothreitol, 5% D2O, pH 7.0, 950 MHz; Figure S6I
# Method in brief: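 Substrate: uniformly 15N-labeled PRP17 peptide (residues 84–101), made as a His-SUMO fusion in BL21(DE3) in 15N minimal medium. Induction was 1 mM IPTG, 37 °C, 8 h. Ni-NTA, SUMO protease cleavage (30 °C, 6 h) and C18 reverse-phase HPLC followed, then lyophilisation. ZZ mixing times 120 (×2), 150, 200, 250 (×2), 350, 450, 600 and 750 ms on a TXO cryoprobe.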
# [3] = target: T2, PPIL1 p.T107A, purified recombinant; test: SPR
molecule,measurement,setting,value
Ac-FAPEFGPENPFRT-NH2,Gly94-Pro95 bond conformation,[1],present in both cis and trans conformations
TYETMFAPEFGPENPFRT,proline isomerization by PPIL1 WT (ZZ exchange),[2],This was also confirmed
"N-terminal GST tagged SKIP 59–129 (domain or fragment, UniProt Q13573 59-129, looked up) GDGGAFPEIHVAQYPLDMGRKKKMSNALAIQVDSEGKIKYDAIARQGQSKDKVIYSKYTDLVPKEVMNADD",binding result,[3],binds
